The values below come from ChEMBL document CHEMBL1914431, “Discovery of a novel series of nonacidic benzofuran EP1 receptor antagonists” (Bioorg Med Chem Lett, 2011).

≈ marks a conversion by molar mass, not a printed value. Calls of active or inactive are those of the source. No cut-off for these calls is given here. Where only a bound is given, the exact number is not on record here.

In data set [1] the target is T1, Prostaglandin E2 receptor EP1 subtype (Homo sapiens, UniProt P34995).
T1 sequence (P34995 whole entry): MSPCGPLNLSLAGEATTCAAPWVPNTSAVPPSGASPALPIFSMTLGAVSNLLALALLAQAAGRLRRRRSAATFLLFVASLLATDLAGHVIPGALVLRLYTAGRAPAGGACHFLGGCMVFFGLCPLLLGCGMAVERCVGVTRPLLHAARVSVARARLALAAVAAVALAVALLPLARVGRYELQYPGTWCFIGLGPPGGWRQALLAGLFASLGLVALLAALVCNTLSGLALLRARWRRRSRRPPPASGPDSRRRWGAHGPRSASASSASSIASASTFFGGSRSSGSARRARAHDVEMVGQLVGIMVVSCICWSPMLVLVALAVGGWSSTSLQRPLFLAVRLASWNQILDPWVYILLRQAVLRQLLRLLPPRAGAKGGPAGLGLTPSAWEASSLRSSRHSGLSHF
In words: Displacement of [3H]GW875240X from human prostanoid EP1 receptor expressed in CHO-K1 cells after 45 mins by topcount liquid scintillation counting. It counts as cell-based. The procedure, abridged: (§1)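 Radioligand binding at the EP1 receptor. Either [3H]-GW875240X or [3H]-PGE2 is the displaced ligand. Values are pIC50, means of at least three experiments.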
A general note: Loss of bound radioactivity is the signal in a displacement assay; it reports binding, not function.

For data set [2], the target named is T1, Prostaglandin E2 receptor EP1 subtype. As to the kind of experiment: Displacement of [3H]PGE2 from human prostanoid EP1 receptor expressed in CHO-K1 cells after 30 mins by topcount liquid scintillation counting. It counts as cell-based. The method in brief:
as §1

Data set [3] in a line: Solubility of the compound in fed state simulated intestinal fluid after 1 hr. It counts as physicochemical. The method in brief:
(§2)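 Solubility is measured after 1 h in water, SGF, FaSSIF and FeSSIF, in µg/mL.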

Data set [4] has as its system Liver microsomes. As to the kind of experiment: Intrinsic clearance in human liver microsomes. In kind it is ADME, Microsome. (In general: Liver microsomes are a subcellular fraction often used to study metabolism.)
Data set [5] can be described thus: Half life in rat at 3 mg/kg, po. It counts as ADME, organism-based. Also on record: dose 3 mg/kg, route oral. As to conditions: in vivo. The procedure, abridged:
(§3)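 Rat oral pharmacokinetics at 3 mg/kg in 1% (w/v) aqueous methylcellulose. Bioavailability and half-life are derived.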

Data set [6] has as its system Rattus norvegicus. As to the kind of experiment: Analgesic activity in rat assessed as reversal of complete Freund's adjuvant-induced inflammatory pain at 30 mg/kg, po after 1 hr post dose relative to 10 mg/kg of celecoxib. It counts as functional, organism-based. The procedure, abridged:
(§4)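 Rat CFA inflammatory pain model. Oral dosing in 1% methylcellulose. Hypersensitivity reversal is read by weight bearing, at 1 h post-dose. The 5 mg/kg study was also read at 3 h. Dose-response groups were 3, 10 and 30 mg/kg, or 1, 3 and 10 mg/kg, with ED50 derived. Celecoxib at 10 mg/kg po served as the standard.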

Data set [7] in a line: Blood clearance in rat at 1 mg/kg, iv. Details: dose 1 mg/kg, route intravenous. In kind it is ADME, organism-based.
Data set [8] deals with Rattus norvegicus. As to the kind of experiment: Analgesic activity in po dosed rat assessed as reversal of complete Freund's adjuvant-induced inflammatory pain after 1 hr post dose. In kind it is functional. The method in brief:
as §4

Data set [9] can be described thus: Drug level in blood of rat complete Freund's adjuvant-induced inflammatory pain model at 30 mg/kg, po after 1 hr. It counts as ADME, organism-based. Details: dose 30 mg/kg, route oral. Conditions: read-out: Drug uptake. The procedure, abridged: (§5)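 Blood and brain samples are taken from CFA rats after oral dosing in 1% methylcellulose. Sampling is at 1 h post-dose, and at 3 h in the 5 mg/kg study. Concentrations are in µM or nM, n = 7 or n = 6 for blood and n = 3 for brain. The brain:blood ratio is calculated from the same rats.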

Data set [10] is described as follows: Ratio of drug level in brain to blood in rat complete Freund's adjuvant-induced inflammatory pain model at 5 mg/kg, po after 3 hrs. As to conditions: read-out: BBR. It counts as ADME, organism-based. Also on record: dose 5 mg/kg, route oral. The procedure, abridged:
as §5

A short description of data set [11]: Solubility of the compound in fasted state simulated intestinal fluid after 1 hr. It counts as physicochemical. The method in brief: as §2
Data set [12] deals with P-gp. In words: Permeability across MDCK cells expressing p-gp. In kind it is ADME, cell-based, Canis lupus familiaris. Conditions: dog, MDCK-MDR1; read-out: permeability. The method in brief:
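MDCK cells. Passive permeability is reported as Pexact (nm/sec), and efflux ratio is used to assess Pgp substrate status.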

Data set [13] in a line: Oral bioavailability in rat at 3 mg/kg. In kind it is ADME, organism-based. Conditions: in vivo. The procedure, abridged: as §3
Data set [14] relates to Rattus norvegicus. As to the kind of experiment: Analgesic activity in rat assessed as reversal of complete Freund's adjuvant-induced inflammatory pain at 5 mg/kg, po after 3 hrs post dose. In kind it is functional, organism-based. Details: dose 5 mg/kg. The procedure, abridged:
as §4

Data set [15] concerns P-gp. In words: Efflux ratio of the compound in MDCK cells expressing p-gp. It counts as ADME, cell-based, Canis lupus familiaris. Conditions: dog, MDCK-MDR1. The method in brief: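 MDCK cell monolayers were used to measure permeability. The efflux ratio is reported alongside exact permeability (Pexact, nm/sec) and was used to judge whether the compound is a Pgp substrate.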

The nature of data set [16]: Half life in rat at 1 mg/kg, iv. As to conditions: in vivo. In kind it is ADME, organism-based. Details: dose 1 mg/kg, route intravenous.
Data set [17] can be described thus: Solubility of the compound in simulated gastric fluid after 1 hr. In kind it is physicochemical. The method in brief: as §2
A short description of data set [18]: Volume of distribution at steady state in rat at 1 mg/kg, iv. It counts as ADME, organism-based. Also on record: dose 1 mg/kg, route intravenous. Conditions: in vivo, read-out: Vdss.
A short description of data set [19]: Lipophilicity, log D of compound at pH 7.4 by shake flask method. Conditions: buffer. It counts as physicochemical. The procedure, abridged:
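Log D is determined by the shake flask method at pH 7.4.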

Data set [20] in a line: Drug level in blood of rat complete Freund's adjuvant-induced inflammatory pain model at 10 mg/kg, po after 1 hr. It counts as ADME, organism-based. Details: dose 10 mg/kg, route oral. As to conditions: read-out: Drug uptake. The method in brief: as §5
The nature of data set [21]: Drug level in brain of rat complete Freund's adjuvant-induced inflammatory pain model at 30 mg/kg, po after 1 hr. It counts as ADME, organism-based. Conditions: read-out: Drug uptake. Details: dose 30 mg/kg, route oral. The method in brief:
as §5

The nature of data set [22]: Drug level in blood of rat complete Freund's adjuvant-induced inflammatory pain model at 3 mg/kg, po after 1 hr. In kind it is ADME, organism-based. Details: dose 3 mg/kg, route oral. As to conditions: read-out: Drug uptake. The procedure, abridged: as §5
A short description of data set [23]: Ratio of drug level in brain to blood in rat complete Freund's adjuvant-induced inflammatory pain model at 30 mg/kg, po after 1 hr. Details: dose 30 mg/kg, route oral. It counts as ADME, organism-based. As to conditions: read-out: BBR. The procedure, abridged: as §5
The test system of data set [24] is Rattus norvegicus. As to the kind of experiment: Analgesic activity in rat assessed as reversal of complete Freund's adjuvant-induced inflammatory pain at 5 mg/kg, po after 1 hr post dose. In kind it is functional, organism-based. Details: dose 5 mg/kg. The method in brief: as §4
The target in data set [25] is T1, Prostaglandin E2 receptor EP1 subtype. As to the kind of experiment: Antagonist activity at human recombinant EP1 receptor expressed in CHO-K1 cells assessed as inhibition of PGE2-mediated intracellular calcium mobilization by FLIPR method. It counts as functional, cell-based.
The target of data set [26] is T2, Prostaglandin E2 receptor EP3 subtype (Homo sapiens, UniProt P43115).
T2 sequence (P43115 whole entry): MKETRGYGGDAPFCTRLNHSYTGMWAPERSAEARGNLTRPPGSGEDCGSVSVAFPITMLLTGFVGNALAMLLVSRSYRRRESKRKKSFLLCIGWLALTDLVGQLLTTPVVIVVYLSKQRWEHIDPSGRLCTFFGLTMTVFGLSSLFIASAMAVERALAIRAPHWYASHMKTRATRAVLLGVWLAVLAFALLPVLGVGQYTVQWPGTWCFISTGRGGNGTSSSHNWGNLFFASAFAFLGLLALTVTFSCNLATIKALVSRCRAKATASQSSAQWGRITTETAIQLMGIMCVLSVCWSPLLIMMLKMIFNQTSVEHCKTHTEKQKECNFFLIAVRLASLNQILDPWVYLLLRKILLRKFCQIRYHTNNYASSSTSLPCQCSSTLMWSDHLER
As to the kind of experiment: Antagonist activity at human recombinant EP3 receptor expressed in CHO-K1 cells assessed as inhibition of PGE2-mediated intracellular calcium mobilization by FLIPR method. It counts as functional, cell-based. On the technique in general: Calcium flux is commonly read through the fluorescence of an indicator in the cells.

What is called IC50 is the midpoint of a concentration-inhibition curve. In [1], `Cc1cc(NC(=O)C2CCN(CC(F)(F)F)CC2)nn1Cc1cc(Cl)cc2cc(-c3ccccc3)oc12` showed an IC50 of 25.1 nM.
With `CNCc1ccc(NC(=O)c2cc(C)n(Cc3cc(Cl)cc4cc(C(C)C)oc34)n2)cc1`, in [2], the IC50 is 63.1 nM.
Still for that read-out and setting: to `Cc1cc(C(=O)O)nn1Cc1cc(Cl)cc2nc(C(C)C)cn12` belongs more than 1000 nM; to `Cc1cc(C(=O)NN2CCCCC2)nn1Cc1cc(Cl)cc2cc(C(C)C)oc12`, 100 nM.
In turn, `Cc1cc(C(=O)NC(C)C)nn1Cc1cc(Cl)cc2cc(-c3ccccc3)oc12` had an IC50 in data set [1] of 10 nM.
By solubility is commonly meant the concentration that dissolves in the medium under given conditions. Low readings indicate a poorly soluble substance, high ones a readily soluble substance. The half-life is the time in which the quantity being followed falls by half. A lower half-life goes with fast loss. Usually clearance stands for the rate of elimination divided by the concentration. Read a high clearance as efficient removal. As a reminder, the ED50 is the dose that gives a 50% effect, or the effect in half of the subjects. A word on the bioavailability: it is dose-corrected exposure relative to a reference, in per cent. In general, efflux ratio refers to the permeability from basolateral to apical divided by that in the opposite direction, in the common usage. A word on the logD: it is lipophilicity at a set pH, counting ionised and neutral species. The low end stands for lower lipophilicity, the high end for higher lipophilicity. On to `Cc1cc(C(=O)NN2CCOCC2)nn1Cc1cc(Cl)cc2cc(C(C)C)oc12`, for which the solubility at 1 h in [3] is 71 µg/mL (≈ 170 µM); in [11] it was 5 µg/mL (≈ 12 µM); in data set [17], 1 µg/mL (≈ 2.4 µM). The molecule further showed a CL in data set [4] of 1.1 mL/min/g. Further, the half-life in data set [5] was 1.7 h; in [16] it was 0.5 h. The result in data set [6] and in data set [24] was Active. In [7], this molecule returned a clearance of 85 mL/min/kg. Besides, the ED50 in data set [8] was found to be 14.7 mg/kg. Besides, the concentration at 1 h was 10.2 µM in data set [9], 5.61 µM in data set [20], 11.3 µM in data set [21] and 1.95 µM in [22]. Besides, the Kp at 3 h in data set [10] turned out to be 1.15. In data set [12], the Papp stood at 67.1 ×10⁻⁶ cm/s. For the same molecule, the bioavailability in [13] came out at 19%. In addition, the outcome in data set [14] was inactive. Besides, the efflux ratio in data set [15] is 0.9. Further, in data set [2], the IC50 was 50.1 nM. Further, in data set [18], the Vd turned out to be 3 L/kg. Besides, in [19], the logD turned out to be 2.6. The Kp at 1 h in [23] turned out to be 1.05.
In turn, `Cc1cc(C(=O)NC2CCOCC2)nn1Cc1cc(Cl)cc2cc(C(C)C)oc12` had an IC50 in [2] of 63.1 nM.
In turn, `Cc1cc(C(=O)NCC(O)C(F)(F)F)nn1Cc1cc(Cl)cc2cc(-c3ccccc3)oc12` (centres undefined) had an IC50 in [1] of 25.1 nM.
`CO[C@H]1CC[C@H](NC(=O)c2cc(C)n(Cc3cc(Cl)cc4cc(C(C)C)oc34)n2)CC1` had an IC50 in data set [1] of 316 nM.
Molecule `Cc1cc(-c2nc3ccccc3[nH]2)nn1Cc1cc(Cl)cc2cc(C(C)C)oc12` gave an IC50 in [2] of 50.1 nM.
With `Cc1cc(NC(=O)C2(F)CCNCC2)nn1Cc1cc(Cl)cc2cc(-c3ccccc3)oc12`, the IC50 in data set [1] was 39.8 nM.
Same read-out and setting: to `Cc1cc(C(=O)O)nn1Cc1cc(Cl)cc2cc(C3CC3)oc12` belongs 50.1 nM; to `CCCc1cc2cc(Cl)cc(Cn3nc(C(=O)O)cc3C)c2o1`, 25.1 nM.
For orientation: Ki means the dissociation constant of the complex between target and ligand, obtained from inhibition or displacement. Take `Cc1cc(C(=O)O)nn1Cc1cc(Cl)cc2cc(C(C)C)oc12`: the Ki in data set [25] is 0.398 nM; in data set [26] it was 1000 nM. The same molecule gave an IC50 in data set [2] of 5.01 nM.
Consider `Cc1cc(C(=O)O)nn1Cc1cc(Cl)cc2cc(C3CCCCC3)oc12`, for which the IC50 in data set [1] is 3.98 nM.
